Results reported in ChEMBL document CHEMBL1122917, “Vinblastin-23-oyl amino acid derivatives: chemistry, physicochemical data, toxicity, and antitumor activities against P388 and L1210 leukemias” (J Med Chem, 1985).
Where “and” joins values, the source holds several entries; their conditions need not be identical. Equal values may be shown once.

Legend:
Mus musculus [1] = assay: Percent increase in life span at dose 10 mg/kg/day in 10 mice implanted with P388 leukemia cell line; format: functional
Outline: (§1)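 Female DBA2 mice inoculated iv on day 0 with 10^4 P388 cells; single iv treatment on day 1 with drug as sulfate salt in physiological saline. Survival followed; %ILS from all deaths and survivors as (T/C × 100) − 100, maximal MST 30 days; survivors counted on days 30 and 60. Most experiments confirmed three times.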

Mus musculus [2] = assay: Percent increase in life span at dose 4 mg/kg/day in 7 mice implanted with P388 leukemia cell line for 1,8,15 scheduled day from Exp-1; format: functional
Mus musculus [3] = assay: Percent increase in life span of BDF1 mice after inoculation with P388 leukemia cells intraperitoneally at a dose of 0.33 mg/kg per day for 1-9 scheduled days; conditions: P388, ip
Mus musculus [4] = assay: Number of survivors on 30th day at dose 4 mg/kg/day in 10 mice implanted with P388 leukemia cell line; 0 /10; format: functional
Mus musculus [5] = assay: Number of survivors on 30th day at dose 3 mg/kg/day in 10 mice implanted with P388 leukemia cell line; 0 /10; format: functional
Mus musculus [6] = assay: Percent increase in life span of DBA2 mice after inoculation with L1210 leukemia intravenously at a dose of 5.5 mg/kg per day; format: functional; conditions: route intravenous
Mus musculus [7] = assay: Percent increase in life span at dose 1 mg/kg/day in 10 mice implanted with P388 leukemia cell line; format: functional
Mus musculus [8] = assay: Number of survivors of DBA2 mice on 60th day after inoculation with L1210 leukemia cell line intravenously at a dose of 3.5 mg/kg/day; 0/10; format: functional; conditions: route intravenous
Mus musculus [9] = assay: Percent increase in life span of DBA2 mice after inoculation with L1210 leukemia intravenously at a dose of 1 mg/kg per day; format: functional; conditions: route intravenous
Mus musculus [10] = assay: Percent increase in life span at dose 0.5 mg/kg/day in 10 mice implanted with P388 leukemia cell line; format: functional
Mus musculus [11] = assay: Number of survivors on 60th day at dose 1.5 mg/kg/day in 10 mice implanted with P388 leukemia cell line; 0/10; format: functional
Mus musculus [12] = assay: Number of survivors on 60th day at dose 0.5 mg/kg/day in 10 mice implanted with P388 leukemia cell line; 0/10; format: functional
Mus musculus [13] = assay: Number of survivors of DBA2 mice on 60th day after inoculation with L1210 leukemia cell line intravenously at a dose of 4.5 mg/kg/day; 0/10; format: functional; conditions: route intravenous
Mus musculus [14] = assay: Number of survivors on 60th day at dose 6 mg/kg/day in 7 mice implanted with P388 leukemia cell line for 1,8.15 scheduled days from Exp-1; 0/10; format: functional
Mus musculus [15] = assay: Number of survivors of DBA2 mice on 30th day after inoculation with L1210 leukemia cell line intraperitoneally at a dose of 2.5 mg/kg/day; 0/10; format: functional; conditions: route intraperitoneal
Mus musculus [16] = assay: Percent increase in life span at dose 2.5 mg/kg/day in 7 mice implanted with P388 leukemia cell line for 1,8,15 scheduled days from Exp-2; format: functional
Mus musculus [17] = assay: Number of survivors on 30th day at dose 6 mg/kg/day in 10 mice implanted with P388 leukemia cell line; 0/10; format: functional
[18] = Acute iv toxicity against Swiss strain of 100 mice after 8 doses of injection; format: organism-based; conditions: mouse, in vivo
Mus musculus [19] = assay: Number of survivors on 60th day at dose 2 mg/kg/day in 10 mice implanted with P388 leukemia cell line for 1st scheduled day; 0/10; format: functional
Mus musculus [20] = assay: Percent increase in life span of BDF1 mice after inoculation with P388 leukemia intraperitoneally at a dose of 2.5 mg/kg per day; conditions: P388, ip
Mus musculus [21] = assay: Percent increase in life span at dose 3 mg/kg/day in 10 mice implanted with P388 leukemia cell line; 0/10; format: functional
Mus musculus [22] = assay: Number of survivors on 60th day at dose 2.5 mg/kg/day in 7 mice implanted with P388 leukemia cell line for 1,8,15 scheduled days from Exp-2; 0/11; format: functional
Mus musculus [23] = assay: Number of survivors on 60th day at dose 2.5 mg/kg/day in 10 mice implanted with P388 leukemia cell line for 1st scheduled day; 0/10; format: functional
Mus musculus [24] = assay: Number of survivors on 60th day at dose 3 mg/kg/day in 10 mice implanted with P388 leukemia cell line; 0/9; format: functional
Mus musculus [25] = assay: Percent increase in life span at dose 2 mg/kg/day in 7 mice implanted with P388 leukemia cell line for 1,8,15 scheduled days; format: functional
Mus musculus [26] = assay: Number of survivors of DBA2 mice on 60th day after inoculation with L1210 leukemia cell line intraperitoneally at a dose of 0.30 mg/kg/day; 0/10; format: functional; conditions: route intraperitoneal
Mus musculus [27] = assay: Percent increase in life span at dose 55 mg/kg/day in 10 mice implanted with P388 leukemia cell line for 1st schedule day; format: functional
Mus musculus [28] = assay: Percent increase in life span at dose 55 mg/kg/day in 7 mice implanted with P388 leukemia cell line for 1,8,15 schedule day; format: functional
Mus musculus [29] = assay: Percent increase in life span of DBA2 mice after inoculation with L1210 leukemia intravenously at a dose of 45 mg/kg per day; format: functional; conditions: route intravenous
Outline: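 Female DBA2 mice inoculated iv on day 0 with 10^4 L1210 cells; drugs given iv as sulfate salts in physiological saline, mostly once on day 1. %ILS from all deaths and survivors as (T/C × 100) − 100; survivors scored on days 30 and 60.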

Mus musculus [30] = assay: Number of survivors on 30th day at dose 55 mg/kg/day in 10 mice implanted with P388 leukemia cell line; 7/10; format: functional
Mus musculus [31] = assay: Percent increase in life span at dose 65 mg/kg/day in 7 mice implanted with P388 leukemia cell line for 1,8,15 schedule day in Exp-2; format: functional
Outline: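 Female DBA2 mice inoculated iv on day 0 with 10^5 P388 cells; iv dosing of sulfate salts in physiological saline on day 1 only or on days 1, 8 and 15. %ILS from all deaths and survivors as (T/C × 100) − 100, maximal MST 60 days; survivors scored on day 60.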

Mus musculus [32] = assay: Percent increase in life span at dose 50 mg/kg/day in 10 mice implanted with P388 leukemia cell line; format: functional; outline: as §1
Mus musculus [33] = assay: Number of survivors of DBA2 mice on 30th day after inoculation with L1210 leukemia cell line intravenously at a dose of 65 mg/kg/day; 0/10; format: functional; conditions: route intravenous
Mus musculus [34] = assay: Number of survivors on 60th day at dose 50 mg/kg/day in 10 mice implanted with P388 leukemia cell line; 5/10; format: functional
Mus musculus [35] = assay: Percent increase in life span at dose 58 mg/kg/day in 10 mice implanted with P388 leukemia cell line; format: functional
Mus musculus [36] = assay: Percent increase in life span at dose 55 mg/kg/day in 10 mice implanted with P388 leukemia cell line for 1,5,9 schedule days; format: functional
Mus musculus [37] = assay: Number of survivors on 60th day at dose 65 mg/kg/day in 10 mice implanted with P388 leukemia cell line; 7/9; format: functional
Mus musculus [38] = assay: Number of survivors on 60th day at dose 65 mg/kg/day in 10 mice implanted with P388 leukemia cell line for 1st scheduled day; 1/10; format: functional

In the case of `CC[C@]1(O)C[C@@H]2CN(CCc3c([nH]c4ccccc34)[C@@](C(=O)OC)(c3cc4c(cc3OC)N(C)[C@H]3[C@@](O)(C(=O)OC)[C@H](OC(C)=O)[C@]5(CC)C=CCN6CC[C@]43[C@@H]65)C2)C1` [VINBLASTINE], the ILS at 10 mg/kg/day (Mus musculus [1]) is reported as 81%, the ILS at 4 mg/kg/day (Mus musculus [2]) is reported as 58% and the ILS at 0.33 mg/kg/day (Mus musculus [3]) is reported as 74%. The Survivors (Mus musculus [4]) was 0 and the Survivors (Mus musculus [5]) was 0.
With `CC[C@]1(O)C[C@H]2CN(CCc3c([nH]c4ccccc34)[C@@](C(=O)OC)(c3cc4c(cc3OC)N(C=O)[C@H]3[C@@](O)(C(=O)OC)[C@H](OC(C)=O)[C@]5(CC)C=CCN6CC[C@]43[C@@H]65)C2)C1` [VINCRISTINE] the ILS at 5.5 mg/kg/day (Mus musculus [6]) was 26.6%, the ILS at 1 mg/kg/day (Mus musculus [7]) was 16% and the Survivors (Mus musculus [8]) was 0. The ILS at 1 mg/kg/day (Mus musculus [9]) was 10.7%, the ILS at 0.5 mg/kg/day (Mus musculus [10]) was 4% and the Survivors (Mus musculus [11]) was 0. For the same compound, the Survivors (Mus musculus [12]) was 0 and the Survivors (Mus musculus [13]) was 0.
`CCOC(=O)[C@@H](NC(=O)[C@@]1(O)[C@H](O)[C@]2(CC)C=CCN3CC[C@@]4(c5cc([C@@]6(C(=O)OC)C[C@H]7C[N@](CCc8c6[nH]c6ccccc86)C[C@](O)(CC)C7)c(OC)cc5N(C)[C@@]14C)[C@@H]32)[C@@H](C)CC` gave a Survivors (Mus musculus [14]) of 0.
With `CC[C@]1(O)C[C@@H]2CN(CCc3c([nH]c4ccccc34)[C@@](C(=O)OC)(c3cc4c(cc3OC)N(C)[C@H]3[C@@](O)(C(N)=O)[C@H](O)[C@]5(CC)C=CCN6CC[C@]43[C@@H]65)C2)C1` [VINDESINE] the Survivors (Mus musculus [15]) was 0, the ILS at 2.5 mg/kg/day (Mus musculus [16]) was 13% and the Survivors (Mus musculus [17]) was 0. For the same compound, the LD50 [18] was 13.8 mg/kg, the Survivors (Mus musculus [19]) was 0 and the ILS at 2.5 mg/kg/day (Mus musculus [20]) was 150%. For the same compound, the ILS at 3 mg/kg/day (Mus musculus [21]) was 49.2%, the Survivors (Mus musculus [22]) was 0 and the Survivors (Mus musculus [23]) was 0. The Survivors (Mus musculus [24]) was 0, the ILS at 2 mg/kg/day (Mus musculus [25]) was 31% and the Survivors (Mus musculus [26]) was 0.
With `CCOC(=O)[C@H](Cc1c[nH]c2ccccc12)NC(=O)[C@@]1(O)[C@H](O)[C@]2(CC)C=CCN3CC[C@@]4(c5cc([C@@]6(C(=O)OC)C[C@H]7C[N@](CCc8c6[nH]c6ccccc86)C[C@](O)(CC)C7)c(OC)cc5N(C)[C@@]14C)[C@@H]32` the ILS at 55 mg/kg/day (Mus musculus [27]) was > 261%, the ILS at 55 mg/kg/day (Mus musculus [28]) was 53% and the ILS at 45 mg/kg/day (Mus musculus [29]) was 92%. The Survivors (Mus musculus [30]) was 7, the ILS (Mus musculus [31]) was 40% and 108% and the ILS at 50 mg/kg/day (Mus musculus [32]) was > 161%. For the same compound, the Survivors (Mus musculus [33]) was 0, the Survivors (Mus musculus [34]) was 5 and the ILS at 58 mg/kg/day (Mus musculus [35]) was 122%. The ILS at 55 mg/kg/day (Mus musculus [36]) was > 426%, the Survivors (Mus musculus [37]) was 7 and the Survivors (Mus musculus [38]) was 1.
